What was measured:
[1] = system: VIE (5 strains), ATCC® MP-1™ panel; assay: MIC, extended VIE panel; type: cell-based, Enterococci; conditions: range over 5 strains, broth microdilution, 37 °C, 20 h
[2] = target: acetyl-Lys-D-Ala-D-Lac; assay: Microscale thermophoresis binding, D-Ala-D-Lac tripeptide; conditions: MST, fluorescently labeled tripeptide, 25 °C; N = 3, ±S.D.; n.b.: no binding
Outline: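 The tripeptide was labelled with an amine-reactive red NHS dye and mixed 1:1 with aqueous test compound (final 200 μM to 6.1 nM). Mixtures were incubated 5 min at 25 °C and read at 25 °C with 20% LED and 20% IR laser power (30 s on, 5 s off). The thermophoresis + T-jump signal from three independent runs was fitted to a single-site binding model.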

[3] = system: MurJ:lipid II complex; assay: Native mass spectrometry, MurJ:lipid II complex; type: binding; conditions: 5 µM MurJ with 3 µM lipid II, then 7 µM compound
Outline: (§1)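 Purified MurJ was buffer-exchanged into 200 mM ammonium acetate pH 8.0 with 2× critical micelle concentration LDAO and infused via gold-coated capillaries. Settings were capillary 1.1 kV, m/z 1,000–20,000, S-lens RF 100%, HCD 200 V, trapping gas 7.5, 200 °C, resolution 12,500, noise level 3, and no in-source dissociation.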

[4] = system: peptidoglycan precursors D-Ala-D-Lac; conditions: remodeling of peptidoglycan precursors from D-Ala-D-Ala to D-Ala-D-Lac; cited from earlier work
[5] = system: MurJ; assay: Native mass spectrometry, direct binding to MurJ; conditions: 3 µM compound added to MurJ
Outline: as §1

[6] = system: HEK293 cells; assay: MTT viability assay, HEK293; type: cell-based, human; conditions: 500 μg/mL, 48 h, relative to 1% (v/v) DMSO vehicle control; n = 3
Outline: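 HEK293 cells were kept in DMEM with 10% (v/v) FBS, 1% (v/v) penicillin/streptomycin and 4.5 g/L glucose at 37 °C, 5% CO2, passaged tri-weekly. MTT viability was measured after test compound at 500 μg/mL and normalized to 1% (v/v) DMSO vehicle. The positive control was the cytotoxic peptide NaD1 at 50 μM. Three technical replicates were run, with unpaired two-tailed Student's t tests.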

CN[C@H](CC(C)C)C(=O)N[C@H]1C(=O)N[C@@H](CC(N)=O)C(=O)N[C@H]2C(=O)N[C@H]3C(=O)N[C@H](C(=O)N[C@H](C(=O)O)c4cc(O)cc(O)c4-c4cc3ccc4O)[C@H](O)c3ccc(c(Cl)c3)Oc3cc2cc(c3O[C@@H]2O[C@H](CO)[C@@H](O)[C@H](O)[C@H]2O[C@H]2C[C@](C)(N)[C@H](O)[C@H](C)O2)Oc2ccc(cc2Cl)[C@H]1O [Vancomycin]
MIC, VIE (5 strains) [1]: 8 to 16 µg/mL | KD, acetyl-Lys-D-Ala-D-Lac [2]: no binding was observed | Ternary complex formation with MurJ:lipid II (native mass spectra) [3]: expected ternary complex was formed | Reduction of vancomycin binding and antimicrobial activity [4]: 1,000 fold | Direct binding to MurJ (native mass spectra) [5]: no binding was observed | Viability of HEK293 cells (MTT) [6]: significant decrease in the viability

Source: publication PMC10104512 (Proceedings of the National Academy of Sciences of the …, 2023)
